Test results from ChEMBL document CHEMBL2086314, “Synthesis and anticonvulsant activity of new N-Mannich bases derived from 3-(2-fluorophenyl)- and 3-(2-bromophenyl)-pyrrolidine-2,5-diones. Part II” (Bioorg Med Chem, 2012).
The source made the active and inactive calls. The calls are words filed in the database; no cut-off is given here.

Test system: Mus musculus
Assay: Anticonvulsant activity in CF-1 albino mouse assessed as protection from maximal electric shock-induced seizures at 300 mg/kg, ip measured after 0.5 hrs
Assay type: functional, organism-based
Design: dose 300 mg/kg
Conditions: not given
Outline: (§1)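 Male CF-1 mice dosed ip at 30, 100 or 300 mg/kg, suspension in 0.5% methylcellulose/water. MES: corneal electrodes primed with electrolyte containing anaesthetic, 50 mA, 60 Hz, 0.2 s. Examined 0.5 and 4 h after dosing. Value is the minimum dose protecting half or more of the animals.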

Compound	Activity
O=C1CC(c2ccccc2F)C(=O)N1CN1CCN(c2ccc(F)cc2)CC1 (racemic)	inactive
O=C1CC(c2ccccc2Br)C(=O)N1CN1CCN(c2ccc(F)cc2)CC1 (racemic)	inactive
O=C1CC(c2ccccc2F)C(=O)N1CN1CCN(c2ncccn2)CC1 (racemic)	inactive

Test system: Mus musculus
Assay: Anticonvulsant activity in ip dosed CF-1 albino mouse assessed as protection from maximal electric shock-induced seizures measured after 4 hrs
Assay type: functional
Conditions: read-out: MED
Outline: as §1

Compound	minimal effective dose
O=C1CC(c2ccccc2F)C(=O)N1CN1CCN(c2ccc(F)cc2)CC1 (racemic)	30 mg/kg
O=C1CC(c2ccccc2Br)C(=O)N1CN1CCN(c2ccc(F)cc2)CC1 (racemic)	100 mg/kg
O=C1CC(c2ccccc2F)C(=O)N1CN1CCN(c2ncccn2)CC1 (racemic)	100 mg/kg

Test system: Mus musculus
Assay: Neurotoxicity in ip dosed CF-1 albino mouse assessed as motor impairment measured after 0.5 hrs by rotarod test
Assay type: toxicity, organism-based
Conditions: in vivo
Outline: (§2)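 Rotarod neurotoxicity in male CF-1 mice given ip doses of 30, 100 or 300 mg/kg (0.5% methylcellulose suspension), examined 0.5 and 4 h after dosing. Impairment means failing to hold balance on the rod for 1 min. Value is the minimum dose causing toxicity in half or more of the animals; response comments are recorded.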

Compound	MTC
O=C1CC(c2ccccc2F)C(=O)N1CN1CCN(c2ncccn2)CC1 (racemic)	300 mg/kg

Test system: Mus musculus
Assay: Neurotoxicity in CF-1 albino mouse assessed as motor impairment at 300 mg/kg, ip measured after 0.5 hrs by rotarod test
Assay type: toxicity, organism-based
Design: dose 300 mg/kg, route intraperitoneal
Conditions: in vivo
Outline: as §2

Compound	Activity
O=C1CC(c2ccccc2F)C(=O)N1CN1CCN(c2ccc(F)cc2)CC1 (racemic)	Non-toxic
O=C1CC(c2ccccc2Br)C(=O)N1CN1CCN(c2ccc(F)cc2)CC1 (racemic)	Non-toxic

Test system: Mus musculus
Assay: Neurotoxicity in CF-1 albino mouse assessed as motor impairment, ip measured after 4 hrs by rotarod test
Assay type: toxicity, organism-based
Conditions: in vivo

Compound	MTC
O=C1CC(c2ccccc2F)C(=O)N1CN1CCN(c2ccc(F)cc2)CC1 (racemic)	300 mg/kg

Test system: Mus musculus
Assay: Neurotoxicity in CF-1 albino mouse assessed as motor impairment at 300 mg/kg, ip measured after 4 hrs by rotarod test
Assay type: toxicity, organism-based
Design: dose 300 mg/kg, route intraperitoneal
Conditions: in vivo
Outline: as §2

Compound	Activity
O=C1CC(c2ccccc2Br)C(=O)N1CN1CCN(c2ccc(F)cc2)CC1 (racemic)	Non-toxic
O=C1CC(c2ccccc2F)C(=O)N1CN1CCN(c2ncccn2)CC1 (racemic)	Non-toxic

Test system: Mus musculus
Assay: Anticonvulsant activity in ip dosed CF-1 albino mouse assessed as protection against subcutaneous pentylenetetrazol-induced seizures measured after 0.5 hrs
Assay type: functional
Conditions: read-out: MED
Outline: (§3)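 scPTZ test in male CF-1 mice. Compound suspended in 0.5% methylcellulose/water, ip at 30, 100 or 300 mg/kg. Pentylenetetrazole 85 mg/kg (CD97, clonic seizures lasting at least 5 s) given subcutaneously at the test time, read at 0.5 and 4 h. Value is the minimum dose protecting half or more of the animals.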

Compound	minimal effective dose
O=C1CC(c2ccccc2F)C(=O)N1CN1CCN(c2ncccn2)CC1 (racemic)	300 mg/kg

Test system: Mus musculus
Assay: Anticonvulsant activity in CF-1 albino mouse assessed as protection against subcutaneous pentylenetetrazol-induced seizures at 300 mg/kg, ip measured after 4 hrs
Assay type: functional, organism-based
Design: dose 300 mg/kg
Conditions: not given
Outline: as §3

Compound	Activity
O=C1CC(c2ccccc2F)C(=O)N1CN1CCN(c2ncccn2)CC1 (racemic)	inactive

Test system: Mus musculus
Assay: Neurotoxicity in CF-1 albino mouse assessed as myoclonic jerks at 300 mg/kg, ip measured after 0.5 hrs by rotarod test
Assay type: toxicity, organism-based
Design: dose 300 mg/kg, route intraperitoneal
Conditions: in vivo

Compound	Activity
O=C1CC(c2ccccc2F)C(=O)N1CN1CCN(c2ncccn2)CC1 (racemic)	Toxic

Test system: Rattus norvegicus
Assay: Anticonvulsant activity in Sprague-Dawley rat assessed as protection from maximum electric shock-induced seizures at 30 mg/kg, po measured after 0.25 hrs
Assay type: functional
Conditions: not given
Outline: (§4)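 Male Sprague–Dawley rats, four per group, given 30 mg/kg orally as a suspension in 0.5% methylcellulose/water. MES stimulus 150 mA, 60 Hz, 0.2 s via corneal electrodes. Tested at 0.25, 0.5, 1, 2 and 4 h; value is rats protected out of four.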

Compound	Activity
O=C1CC(c2ccccc2F)C(=O)N1CN1CCN(c2ccc(F)cc2)CC1 (racemic)	0%
O=C1CC(c2ccccc2Br)C(=O)N1CN1CCN(c2ccc(F)cc2)CC1 (racemic)	25%

Test system: Rattus norvegicus
Assay: Anticonvulsant activity in Sprague-Dawley rat assessed as protection from maximum electric shock-induced seizures at 30 mg/kg, po measured after 0.5 hrs
Assay type: functional
Conditions: not given
Outline: as §4

Compound	Activity
O=C1CC(c2ccccc2F)C(=O)N1CN1CCN(c2ccc(F)cc2)CC1 (racemic)	0%
O=C1CC(c2ccccc2Br)C(=O)N1CN1CCN(c2ccc(F)cc2)CC1 (racemic)	25%

Test system: Rattus norvegicus
Assay: Anticonvulsant activity in Sprague-Dawley rat assessed as protection from maximum electric shock-induced seizures at 30 mg/kg, po measured after 1 hr
Assay type: functional
Conditions: not given
Outline: as §4

Compound	Activity
O=C1CC(c2ccccc2F)C(=O)N1CN1CCN(c2ccc(F)cc2)CC1 (racemic)	0%
O=C1CC(c2ccccc2Br)C(=O)N1CN1CCN(c2ccc(F)cc2)CC1 (racemic)	25%

Test system: Rattus norvegicus
Assay: Anticonvulsant activity in Sprague-Dawley rat assessed as protection from maximum electric shock-induced seizures at 30 mg/kg, po measured after 2 hrs
Assay type: functional
Conditions: not given
Outline: as §4

Compound	Activity
O=C1CC(c2ccccc2F)C(=O)N1CN1CCN(c2ccc(F)cc2)CC1 (racemic)	25%
O=C1CC(c2ccccc2Br)C(=O)N1CN1CCN(c2ccc(F)cc2)CC1 (racemic)	50%

Test system: Rattus norvegicus
Assay: Anticonvulsant activity in Sprague-Dawley rat assessed as protection from maximum electric shock-induced seizures at 30 mg/kg, po measured after 4 hrs
Assay type: functional
Conditions: not given
Outline: as §4

Compound	Activity
O=C1CC(c2ccccc2F)C(=O)N1CN1CCN(c2ccc(F)cc2)CC1 (racemic)	50%
O=C1CC(c2ccccc2Br)C(=O)N1CN1CCN(c2ccc(F)cc2)CC1 (racemic)	75%

Test system: Rattus norvegicus
Assay: Neurotoxicity in Sprague-Dawley rat assessed as motor impairment at 30 mg/kg, po by rotarod test
Assay type: toxicity, organism-based
Design: dose 30 mg/kg, route oral
Conditions: in vivo
Outline: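 Male Sprague–Dawley rats, four animals, oral 30 mg/kg in 0.5% methylcellulose/water. Motor impairment on the rotarod (failure to keep balance for 1 min) assessed alongside MES at five times from 0.25 to 4 h.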

Compound	Activity
O=C1CC(c2ccccc2F)C(=O)N1CN1CCN(c2ccc(F)cc2)CC1 (racemic)	Non-toxic
O=C1CC(c2ccccc2Br)C(=O)N1CN1CCN(c2ccc(F)cc2)CC1 (racemic)	Non-toxic

Test system: Rattus norvegicus
Assay: Anticonvulsant activity in po dosed Sprague-Dawley rat assessed as protection from maximum electric shock-induced seizures
Assay type: functional
Conditions: not given
Outline: (§5)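 Male Sprague–Dawley rats dosed orally (0.5% methylcellulose suspension). MES 150 mA, 60 Hz, 0.2 s; rotarod impairment is failure to keep balance for 1 min. Groups of eight, at the previously estimated time of peak effect, with doses varied until at least three points fell in the 10–90% range. ED50/TD50 with 95% confidence intervals from regression; PI = TD50/ED50.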

Compound	ED50
O=C1CC(c2ccccc2Br)C(=O)N1CN1CCN(c2ccc(F)cc2)CC1 (racemic)	7.4 mg/kg

Test system: not listed separately
Assay: Neurotoxicity in po dosed Sprague-Dawley rat assessed as motor impairment measured at time of peak effect by rotarod test
Assay type: toxicity, organism-based
Conditions: in vivo
Outline: as §5

Compound	TD50
O=C1CC(c2ccccc2Br)C(=O)N1CN1CCN(c2ccc(F)cc2)CC1 (racemic)	62.4 mg/kg

Species: Rattus norvegicus
Assay: Protective index, ratio of TD50 for Sprague-Dawley rat to ED50 for Sprague-Dawley rat assessed as protection from maximum electric shock-induced seizures
Assay type: functional
Conditions: not given
Outline: as §5

Compound	Ratio TD50/ED50
O=C1CC(c2ccccc2Br)C(=O)N1CN1CCN(c2ccc(F)cc2)CC1 (racemic)	8.43

Test system: Rattus norvegicus
Assay: Anticonvulsant activity in po dosed maximum electric shock-induced Sprague-Dawley rat assessed as time of peak effect
Assay type: functional
Conditions: not given
Outline: as §5

Compound	Time
O=C1CC(c2ccccc2Br)C(=O)N1CN1CCN(c2ccc(F)cc2)CC1 (racemic)	4 h

Test system: Mus musculus
Assay: Anticonvulsant activity in ip dosed CF-1 albino mouse assessed as protection from maximal electric shock-induced seizures
Assay type: functional
Conditions: not given
Outline: (§6)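 ED50 and TD50 determined in male CF-1 mice after ip dosing (0.5% methylcellulose suspension) at the previously estimated time of peak effect. MES 50 mA, 60 Hz, 0.2 s. Groups of eight, with doses varied until at least three points fell between 10–90% protection or motor impairment. Regression gives ED50/TD50 with 95% confidence intervals; PI = TD50/ED50.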

Compound	ED50
O=C1CC(c2ccccc2F)C(=O)N1CN1CCN(c2ccc(F)cc2)CC1 (racemic)	101 mg/kg
O=C1CC(c2ccccc2Br)C(=O)N1CN1CCN(c2ccc(F)cc2)CC1 (racemic)	79.9 mg/kg

Test system: not listed separately
Assay: Neurotoxicity in ip dosed CF-1 albino mouse assessed as motor impairment by rotarod test
Assay type: toxicity, organism-based
Conditions: in vivo

Compound	TD50
O=C1CC(c2ccccc2F)C(=O)N1CN1CCN(c2ccc(F)cc2)CC1 (racemic)	166 mg/kg
O=C1CC(c2ccccc2Br)C(=O)N1CN1CCN(c2ccc(F)cc2)CC1 (racemic)	466 mg/kg

Species: Mus musculus
Assay: Protective index, ratio of TD50 for CF-1 albino mouse to ED50 for CF-1 albino mouse assessed as protection from maximum electric shock-induced seizures
Assay type: functional
Conditions: not given
Outline: as §6

Compound	Ratio TD50/ED50
O=C1CC(c2ccccc2F)C(=O)N1CN1CCN(c2ccc(F)cc2)CC1 (racemic)	1.65
O=C1CC(c2ccccc2Br)C(=O)N1CN1CCN(c2ccc(F)cc2)CC1 (racemic)	5.83

Test system: Mus musculus
Assay: Anticonvulsant activity in ip dosed maximal electric shock-induced CF-1 albino mouse assessed as time of peak effect
Assay type: functional
Conditions: not given
Outline: as §6

Compound	Time
O=C1CC(c2ccccc2F)C(=O)N1CN1CCN(c2ccc(F)cc2)CC1 (racemic)	4 h
O=C1CC(c2ccccc2Br)C(=O)N1CN1CCN(c2ccc(F)cc2)CC1 (racemic)	4 h
